According to ChEMBL document CHEMBL3861950, “Design, synthesis and evaluation of novel 19F magnetic resonance sensitive protein tyrosine phosphatase inhibitors” (Medchemcomm, 2016):
pIC50: −log10 of the molar value.

Key:
[1] = target: T1, Receptor-type tyrosine-protein phosphatase C (Homo sapiens, UniProt P08575); test: Inhibition of recombinant CD45 (unknown origin) using pNPP as substrate by spectrophotometric method
T1 sequence (P08575 whole entry): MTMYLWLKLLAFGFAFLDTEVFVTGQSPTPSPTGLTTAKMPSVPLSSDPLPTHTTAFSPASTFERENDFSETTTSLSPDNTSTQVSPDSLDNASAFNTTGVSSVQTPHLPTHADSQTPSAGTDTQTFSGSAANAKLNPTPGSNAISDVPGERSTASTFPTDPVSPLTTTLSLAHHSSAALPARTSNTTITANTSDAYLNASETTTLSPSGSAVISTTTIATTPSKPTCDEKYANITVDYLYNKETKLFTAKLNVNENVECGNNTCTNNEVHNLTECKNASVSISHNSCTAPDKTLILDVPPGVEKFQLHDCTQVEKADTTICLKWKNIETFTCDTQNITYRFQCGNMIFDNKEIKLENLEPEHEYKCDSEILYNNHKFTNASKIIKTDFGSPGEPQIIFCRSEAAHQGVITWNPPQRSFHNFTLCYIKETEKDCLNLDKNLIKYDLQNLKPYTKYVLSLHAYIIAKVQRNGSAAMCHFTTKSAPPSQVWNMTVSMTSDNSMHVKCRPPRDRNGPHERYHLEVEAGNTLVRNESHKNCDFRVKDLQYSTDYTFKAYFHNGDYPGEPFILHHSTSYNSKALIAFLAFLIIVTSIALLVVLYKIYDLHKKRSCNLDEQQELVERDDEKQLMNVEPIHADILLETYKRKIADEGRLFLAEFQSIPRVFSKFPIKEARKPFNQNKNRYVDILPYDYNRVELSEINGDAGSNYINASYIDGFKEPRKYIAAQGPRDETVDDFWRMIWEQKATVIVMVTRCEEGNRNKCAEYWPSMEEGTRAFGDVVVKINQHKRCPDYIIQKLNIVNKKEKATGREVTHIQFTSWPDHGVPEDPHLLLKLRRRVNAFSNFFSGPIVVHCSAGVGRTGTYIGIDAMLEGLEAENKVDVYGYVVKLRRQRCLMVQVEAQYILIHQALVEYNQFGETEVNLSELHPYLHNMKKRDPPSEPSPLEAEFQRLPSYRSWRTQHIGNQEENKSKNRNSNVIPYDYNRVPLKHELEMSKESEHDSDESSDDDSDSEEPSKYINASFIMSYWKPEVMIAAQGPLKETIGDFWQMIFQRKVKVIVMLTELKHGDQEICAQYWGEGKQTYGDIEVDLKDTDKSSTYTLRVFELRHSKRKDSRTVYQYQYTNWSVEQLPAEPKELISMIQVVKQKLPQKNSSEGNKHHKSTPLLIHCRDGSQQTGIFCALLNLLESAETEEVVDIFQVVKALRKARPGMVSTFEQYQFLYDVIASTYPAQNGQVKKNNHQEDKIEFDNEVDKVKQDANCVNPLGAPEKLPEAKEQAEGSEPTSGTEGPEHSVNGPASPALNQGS
How it was run: (§1)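 Recombinant PTP prepared in-house, assayed with pNPP substrate in 50 mM 3,3-dimethylglutarate buffer pH 7.0 containing 1 mM EDTA and 150 mM NaCl at 25 °C, in 96-well format. p-Nitrophenol product was quantified by absorbance at 405 nm. Non-enzymatic pNPP hydrolysis was corrected using a no-enzyme control.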

[2] = target: Tyrosine-protein phosphatase non-receptor type 13 (Homo sapiens, UniProt Q12923); test: Inhibition of recombinant FAP1 (unknown origin) using pNPP as substrate by spectrophotometric method; how it was run: as §1
Sequence of Tyrosine-protein phosphatase non-receptor type 13 (Q12923 whole entry): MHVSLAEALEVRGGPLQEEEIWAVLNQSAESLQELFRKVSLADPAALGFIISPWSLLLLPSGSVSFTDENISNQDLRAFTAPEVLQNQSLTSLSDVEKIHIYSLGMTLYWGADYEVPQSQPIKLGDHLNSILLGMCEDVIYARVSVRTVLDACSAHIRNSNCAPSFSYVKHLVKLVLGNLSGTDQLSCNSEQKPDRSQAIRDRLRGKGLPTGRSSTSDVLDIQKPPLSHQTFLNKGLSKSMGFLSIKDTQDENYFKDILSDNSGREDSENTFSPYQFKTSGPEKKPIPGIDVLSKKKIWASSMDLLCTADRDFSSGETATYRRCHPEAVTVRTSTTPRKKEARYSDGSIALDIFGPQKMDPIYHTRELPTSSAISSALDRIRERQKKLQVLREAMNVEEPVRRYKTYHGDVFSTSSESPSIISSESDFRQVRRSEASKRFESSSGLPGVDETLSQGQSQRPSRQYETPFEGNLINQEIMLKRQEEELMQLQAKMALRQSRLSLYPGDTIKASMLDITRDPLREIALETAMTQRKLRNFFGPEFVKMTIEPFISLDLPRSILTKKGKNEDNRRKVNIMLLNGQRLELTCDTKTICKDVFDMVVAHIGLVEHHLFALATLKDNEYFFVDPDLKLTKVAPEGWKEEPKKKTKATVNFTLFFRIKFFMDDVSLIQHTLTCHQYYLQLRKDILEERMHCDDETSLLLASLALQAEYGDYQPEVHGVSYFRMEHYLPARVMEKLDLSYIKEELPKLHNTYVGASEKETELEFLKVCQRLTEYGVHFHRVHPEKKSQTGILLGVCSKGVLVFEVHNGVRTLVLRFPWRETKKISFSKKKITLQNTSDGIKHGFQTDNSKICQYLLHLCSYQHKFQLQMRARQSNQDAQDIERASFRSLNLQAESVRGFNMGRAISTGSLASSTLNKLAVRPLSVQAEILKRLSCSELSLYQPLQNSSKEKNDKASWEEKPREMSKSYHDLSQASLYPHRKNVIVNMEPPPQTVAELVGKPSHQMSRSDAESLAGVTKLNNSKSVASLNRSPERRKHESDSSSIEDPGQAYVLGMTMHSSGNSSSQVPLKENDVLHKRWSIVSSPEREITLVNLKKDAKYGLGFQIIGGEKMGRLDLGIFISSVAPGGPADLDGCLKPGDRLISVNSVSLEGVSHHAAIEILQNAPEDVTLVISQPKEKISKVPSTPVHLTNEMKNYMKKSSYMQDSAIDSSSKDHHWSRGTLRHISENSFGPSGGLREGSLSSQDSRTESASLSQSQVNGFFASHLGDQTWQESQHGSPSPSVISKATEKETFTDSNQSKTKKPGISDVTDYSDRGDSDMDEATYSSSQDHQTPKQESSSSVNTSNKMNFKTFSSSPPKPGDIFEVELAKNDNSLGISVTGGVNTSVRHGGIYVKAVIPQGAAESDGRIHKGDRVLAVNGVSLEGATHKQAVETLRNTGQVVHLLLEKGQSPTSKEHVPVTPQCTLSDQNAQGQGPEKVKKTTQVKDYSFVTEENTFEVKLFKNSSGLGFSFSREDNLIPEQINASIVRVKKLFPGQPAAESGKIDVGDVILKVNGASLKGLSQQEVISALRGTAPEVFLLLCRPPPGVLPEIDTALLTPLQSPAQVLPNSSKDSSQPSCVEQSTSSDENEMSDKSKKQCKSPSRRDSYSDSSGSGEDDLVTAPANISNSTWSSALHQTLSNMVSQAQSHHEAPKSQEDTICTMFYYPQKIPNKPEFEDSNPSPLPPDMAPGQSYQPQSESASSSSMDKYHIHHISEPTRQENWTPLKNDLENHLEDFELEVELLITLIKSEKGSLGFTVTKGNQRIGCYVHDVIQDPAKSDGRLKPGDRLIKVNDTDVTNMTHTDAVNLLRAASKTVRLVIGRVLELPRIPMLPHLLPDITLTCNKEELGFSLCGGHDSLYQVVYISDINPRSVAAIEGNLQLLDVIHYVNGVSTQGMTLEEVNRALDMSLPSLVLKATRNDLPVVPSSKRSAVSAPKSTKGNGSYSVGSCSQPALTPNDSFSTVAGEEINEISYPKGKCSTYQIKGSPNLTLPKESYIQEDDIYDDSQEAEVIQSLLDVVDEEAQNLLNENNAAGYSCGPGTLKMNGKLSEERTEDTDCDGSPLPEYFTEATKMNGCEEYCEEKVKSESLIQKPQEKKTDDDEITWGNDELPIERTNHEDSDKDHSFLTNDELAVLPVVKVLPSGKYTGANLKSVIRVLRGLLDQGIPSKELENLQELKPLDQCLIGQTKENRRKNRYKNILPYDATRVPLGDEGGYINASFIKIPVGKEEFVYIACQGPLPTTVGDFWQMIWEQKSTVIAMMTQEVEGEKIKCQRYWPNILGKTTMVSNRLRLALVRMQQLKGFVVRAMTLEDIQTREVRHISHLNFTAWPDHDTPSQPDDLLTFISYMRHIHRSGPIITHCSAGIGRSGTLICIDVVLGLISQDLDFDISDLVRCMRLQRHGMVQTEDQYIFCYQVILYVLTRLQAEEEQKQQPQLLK

[3] = target: T2, Tyrosine-protein phosphatase non-receptor type 22 (Homo sapiens, UniProt Q9Y2R2); test: Inhibition of recombinant LYP (unknown origin) using pNPP as substrate by spectrophotometric method; how it was run: as §1
T2 sequence (Q9Y2R2 whole entry): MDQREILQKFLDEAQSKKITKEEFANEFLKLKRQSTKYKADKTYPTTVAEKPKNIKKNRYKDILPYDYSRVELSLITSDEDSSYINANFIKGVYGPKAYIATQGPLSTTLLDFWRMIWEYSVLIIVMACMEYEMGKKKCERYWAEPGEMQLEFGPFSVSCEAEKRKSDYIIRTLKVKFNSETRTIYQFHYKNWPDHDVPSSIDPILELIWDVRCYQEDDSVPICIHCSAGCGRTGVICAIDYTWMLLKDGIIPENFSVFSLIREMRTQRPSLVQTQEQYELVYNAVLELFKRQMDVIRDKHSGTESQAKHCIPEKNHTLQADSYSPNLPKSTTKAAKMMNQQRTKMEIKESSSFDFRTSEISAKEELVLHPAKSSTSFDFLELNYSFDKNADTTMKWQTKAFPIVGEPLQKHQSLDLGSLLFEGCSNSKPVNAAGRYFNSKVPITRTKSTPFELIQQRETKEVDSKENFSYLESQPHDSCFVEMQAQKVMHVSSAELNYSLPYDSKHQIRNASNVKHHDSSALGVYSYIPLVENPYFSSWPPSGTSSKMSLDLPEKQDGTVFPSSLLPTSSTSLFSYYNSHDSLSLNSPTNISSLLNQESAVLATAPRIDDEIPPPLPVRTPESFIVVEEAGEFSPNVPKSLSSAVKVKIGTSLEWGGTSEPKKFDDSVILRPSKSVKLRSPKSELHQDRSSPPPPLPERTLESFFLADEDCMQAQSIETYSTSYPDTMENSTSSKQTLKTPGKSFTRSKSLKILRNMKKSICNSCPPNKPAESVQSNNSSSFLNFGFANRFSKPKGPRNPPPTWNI

[4] = Inhibition of recombinant Mycobacterium tuberculosis PTPB using pNPP as substrate by spectrophotometric method
How it was run: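 Recombinant enzyme made in-house. Substrate pNPP in 50 mM 3,3-dimethylglutarate buffer, pH 7.0, with 1 mM EDTA and 150 mM NaCl, at 25 °C, screened in 96-well format. p-Nitrophenol product read at 405 nm. Non-enzymatic pNPP hydrolysis was corrected using a control without enzyme.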

[5] = target: T3, Tyrosine-protein phosphatase non-receptor type 1 (Homo sapiens, UniProt P18031); test: Inhibition of recombinant PTP1B (unknown origin) using pNPP as substrate by spectrophotometric method; how it was run: as §1
T3 sequence (P18031 whole entry): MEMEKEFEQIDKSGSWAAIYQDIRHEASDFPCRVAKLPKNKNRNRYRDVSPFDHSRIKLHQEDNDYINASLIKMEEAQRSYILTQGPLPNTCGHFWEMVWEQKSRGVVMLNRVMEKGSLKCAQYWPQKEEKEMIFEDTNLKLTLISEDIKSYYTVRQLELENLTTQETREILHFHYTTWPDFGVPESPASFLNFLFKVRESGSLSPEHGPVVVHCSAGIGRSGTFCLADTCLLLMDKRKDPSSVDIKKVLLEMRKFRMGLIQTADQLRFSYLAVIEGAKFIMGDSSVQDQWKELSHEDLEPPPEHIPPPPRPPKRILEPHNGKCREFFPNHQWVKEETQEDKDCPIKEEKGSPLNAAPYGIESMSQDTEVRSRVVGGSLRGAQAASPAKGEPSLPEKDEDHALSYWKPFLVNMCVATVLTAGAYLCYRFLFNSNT

[6] = target: T4, Tyrosine-protein phosphatase non-receptor type 11 (Homo sapiens, UniProt Q06124); test: Inhibition of recombinant SHP2 (unknown origin) using pNPP as substrate by spectrophotometric method; how it was run: as §1
T4 sequence (Q06124 whole entry): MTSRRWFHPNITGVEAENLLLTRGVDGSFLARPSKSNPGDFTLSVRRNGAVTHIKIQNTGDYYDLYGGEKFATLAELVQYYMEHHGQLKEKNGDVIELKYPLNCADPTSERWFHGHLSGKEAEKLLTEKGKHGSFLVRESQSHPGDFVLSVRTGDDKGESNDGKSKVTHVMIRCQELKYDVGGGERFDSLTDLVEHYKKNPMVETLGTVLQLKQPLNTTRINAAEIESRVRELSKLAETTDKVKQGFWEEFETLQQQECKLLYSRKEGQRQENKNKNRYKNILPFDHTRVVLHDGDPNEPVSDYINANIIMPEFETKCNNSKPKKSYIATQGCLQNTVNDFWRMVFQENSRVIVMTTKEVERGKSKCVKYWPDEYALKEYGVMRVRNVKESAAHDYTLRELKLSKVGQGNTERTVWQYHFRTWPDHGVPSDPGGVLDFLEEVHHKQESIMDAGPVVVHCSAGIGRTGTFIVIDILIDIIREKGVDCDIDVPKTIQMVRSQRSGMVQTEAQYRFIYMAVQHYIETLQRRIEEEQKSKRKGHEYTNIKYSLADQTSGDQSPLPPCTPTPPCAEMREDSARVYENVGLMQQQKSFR

SMILES	pIC50 [1]	pIC50 [2]	pIC50 [3]	pIC50 [4]	pIC50 [5]	pIC50 [6]
Oc1c(C(O)(C(F)(F)F)C(F)(F)F)ccc2ccccc12	< 3.30	< 3.30	< 3.30	< 3.30	< 3.30	< 3.30
COc1ccc(CNC(=O)COc2ccc3cc(C(O)(C(F)(F)F)C(F)(F)F)c(O)cc3c2)cc1OC	< 4.70	< 4.70	< 4.70	4.74	< 4.70	< 4.70
O=C(COc1ccc2cc(C(O)(C(F)(F)F)C(F)(F)F)c(O)cc2c1)NCCc1ccc(Cl)cc1Cl	5.28	5.37	5.16	5.29	4.90	5.17
CC(C)c1ccc(NC(=O)COc2ccc3cc(C(O)(C(F)(F)F)C(F)(F)F)c(O)cc3c2)cc1	5.11	5.19	5.06	5.14	4.76	5.07
O=C(COc1ccc2cc(C(O)(C(F)(F)F)C(F)(F)F)c(O)cc2c1)Nc1ccccc1	< 4.70	< 4.70	< 4.70	4.84	–	4.72
O=C(COc1ccc2cc(C(O)(C(F)(F)F)C(F)(F)F)c(O)cc2c1)Nc1ccc(N2CCOCC2)cc1	< 4.70	< 4.70	< 4.70	< 4.70	< 4.70	< 4.70
O=C(COc1ccc2cc(C(O)(C(F)(F)F)C(F)(F)F)c(O)cc2c1)NC12CC3CC(CC(C3)C1)C2	5.12	5.13	5.00	< 4.70	4.83	5.05
O=C(COc1ccc2cc(C(O)(C(F)(F)F)C(F)(F)F)c(O)cc2c1)Nc1nc2ccccc2s1	4.96	5.00	4.84	5.59	< 4.70	4.89
CCN(CC)C(=O)COc1ccc2cc(C(O)(C(F)(F)F)C(F)(F)F)c(O)cc2c1	< 4.70	< 4.70	< 4.70	< 4.70	< 4.70	< 4.70
O=C(COc1ccc2cc(C(O)(C(F)(F)F)C(F)(F)F)c(O)cc2c1)Nc1cccc2ccccc12	4.54	< 4.70	< 4.70	5.33	< 4.70	< 4.70
